Measured values as given in ChEMBL document CHEMBL1157465, “Design, synthesis, and biological evaluation of novel 3-aryl-4-(1H-indole-3yl)-1,5-dihydro-2H-pyrrole-2-ones as vascular endothelial growth factor receptor (VEGF-R) inhibitors” (J Med Chem, 2008).

How the values were obtained:
Insulin receptor = Insulin receptor (Homo sapiens, UniProt P06213); experiment: Inhibition of human recombinant INS-R
[1] = target: Serine/threonine-protein kinase B-raf (Homo sapiens, UniProt P15056, V600E); experiment: Inhibition of human recombinant B-Raf-V600E mutant
Procedure, shortened: (§1)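 Human kinases expressed in Sf9 cells by baculovirus as GST or His fusions and affinity purified. Radiometric 33PanQinase assay: 60 mM HEPES-NaOH pH 7.5, 3 mM MgCl2, 3 mM MnCl2, 3 µM orthovanadate, 1.2 mM DTT, 1 µM [γ-33P]ATP, 50-400 ng enzyme, 1% DMSO; 30 °C, 80 min. Substrates: B-Raf-VE, MEK1 KM; CDK2/CycA, histone H1; CK2-A1, casein; COT, autophosphorylation. IC50 from 10 concentrations; 33Pi incorporation by scintillation.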

Homo sapiens [2] = organism: Homo sapiens; experiment: Induction of apoptosis in HDMEC assessed as cleaved caspase 3 at 1.3 uM after 24 hrs; assay type: functional
Procedure, shortened: (§2)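 HDMEC incubated 24 h with compound. Adherent cells and supernatant harvested together, stained with an antibody to cleaved caspase-3, and analysed by FACS as percent apoptotic cells. Three independent repeats.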

[3] = target: Mitogen-activated protein kinase kinase kinase 8 (Homo sapiens, UniProt P41279); experiment: Inhibition of human recombinant COT; procedure, shortened: as §1
Homo sapiens [4] = organism: Homo sapiens; experiment: Antiangiogenic activity in VEGF-induced HLMEC assessed as sprouts per bead at 1.3 uM after 24 hrs by sprouting assay; assay type: functional
Procedure, shortened: (§3)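 HLMEC seeded on cytodex-3 microcarrier beads and embedded in 3D fibrinogen gel with 20 ng/mL VEGF plus compound at a final 1.3 or 2.6 µM (from 1 mM DMSO stock). Gel polymerised with 0.65 U/mL thrombin and overlaid with MCDB131, 5% FCS, 5% human serum and 200 U/mL Trasylol. Negative control: gel without growth factors. After 24 h, fixed in 1% PFA; sprouts per 50 beads counted microscopically. Triplicates per condition, n = 9 experiments.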

Homo sapiens [5] = organism: Homo sapiens; experiment: Induction of apoptosis in HDMEC assessed as cleaved caspase 3 at 2.6 uM after 24 hrs; assay type: functional; procedure, shortened: as §2
Homo sapiens [6] = organism: Homo sapiens; experiment: Antiangiogenic activity in VEGF-induced HLMEC assessed as number of sprouts per bead at 2.6 uM after 24 hrs by sprouting assay; assay type: functional; procedure, shortened: as §3
[7] = target: Receptor tyrosine-protein kinase erbB-2 (Homo sapiens, UniProt P04626); experiment: Inhibition of human recombinant ERBB2
Procedure, shortened: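 Human kinases expressed in Sf9 cells via baculovirus as GST or His fusions and affinity purified. 33PanQinase assay in 60 mM HEPES-NaOH pH 7.5, 3 mM MgCl2, 3 mM MnCl2, 3 µM orthovanadate, 1.2 mM DTT, 1 µM [γ-33P]ATP, 1% DMSO; 30 °C, 80 min. Substrates: poly(Glu,Tyr) 4:1 for ERBB2, IGF1-R and SRC; poly(Ala,Glu,Lys,Tyr) 6:2:5:1 for FLT3. IC50 from 10 concentrations by scintillation counting.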

Ephrin type-B receptor 4 = Ephrin type-B receptor 4 (Homo sapiens, UniProt P54760); experiment: Inhibition of human recombinant EPHB4
Procedure, shortened: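 Recombinant human tyrosine kinases (EPHB4, TIE2, VEGF-R2, VEGF-R3), expressed in Sf9 insect cells as GST- or His-fusions, with poly(Glu,Tyr) 4:1 as substrate. Conditions: 1 µM [γ-33P]ATP, pH 7.5 HEPES buffer with Mg/Mn, DTT and vanadate, 30 °C for 80 min, 1% DMSO. Ten concentrations were tested and IC50 came from scintillation counting of incorporated 33P.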

[8] = target: Platelet-derived growth factor receptor beta (Homo sapiens, UniProt P09619); experiment: Inhibition of human recombinant PDGFRbeta
[9] = target: Hepatocyte growth factor receptor (Homo sapiens, UniProt P08581); experiment: Inhibition of human recombinant MET

Platelet-derived growth factor receptor beta, sequence (P09619 whole entry): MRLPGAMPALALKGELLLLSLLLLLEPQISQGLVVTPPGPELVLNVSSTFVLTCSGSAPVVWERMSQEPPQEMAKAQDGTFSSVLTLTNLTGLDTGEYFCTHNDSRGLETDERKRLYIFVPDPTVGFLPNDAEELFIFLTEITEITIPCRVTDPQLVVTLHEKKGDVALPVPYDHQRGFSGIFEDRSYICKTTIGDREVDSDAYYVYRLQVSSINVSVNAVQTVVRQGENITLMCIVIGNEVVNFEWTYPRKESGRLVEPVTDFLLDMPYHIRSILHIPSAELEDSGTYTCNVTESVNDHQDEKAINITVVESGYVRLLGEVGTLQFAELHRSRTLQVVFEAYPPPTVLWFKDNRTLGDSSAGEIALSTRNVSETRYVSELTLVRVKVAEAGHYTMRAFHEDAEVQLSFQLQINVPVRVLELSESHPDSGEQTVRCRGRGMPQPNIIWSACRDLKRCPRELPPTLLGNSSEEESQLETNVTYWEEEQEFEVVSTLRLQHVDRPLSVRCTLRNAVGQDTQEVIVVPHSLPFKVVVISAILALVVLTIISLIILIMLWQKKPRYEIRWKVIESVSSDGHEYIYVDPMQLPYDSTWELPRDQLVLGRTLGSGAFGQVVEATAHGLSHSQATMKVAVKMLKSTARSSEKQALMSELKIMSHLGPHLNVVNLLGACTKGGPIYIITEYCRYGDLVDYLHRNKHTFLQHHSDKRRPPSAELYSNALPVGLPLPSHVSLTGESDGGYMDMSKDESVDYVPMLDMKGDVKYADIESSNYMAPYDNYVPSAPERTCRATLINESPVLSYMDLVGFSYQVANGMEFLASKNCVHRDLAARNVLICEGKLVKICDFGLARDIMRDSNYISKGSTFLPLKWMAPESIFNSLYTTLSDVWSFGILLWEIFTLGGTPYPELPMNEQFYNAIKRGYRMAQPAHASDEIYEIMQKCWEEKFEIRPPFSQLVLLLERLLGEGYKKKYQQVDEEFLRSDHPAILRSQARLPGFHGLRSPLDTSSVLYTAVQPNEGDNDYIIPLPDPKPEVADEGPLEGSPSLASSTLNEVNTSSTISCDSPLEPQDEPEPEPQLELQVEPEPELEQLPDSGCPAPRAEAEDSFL
Mitogen-activated protein kinase kinase kinase 8, sequence (P41279 whole entry): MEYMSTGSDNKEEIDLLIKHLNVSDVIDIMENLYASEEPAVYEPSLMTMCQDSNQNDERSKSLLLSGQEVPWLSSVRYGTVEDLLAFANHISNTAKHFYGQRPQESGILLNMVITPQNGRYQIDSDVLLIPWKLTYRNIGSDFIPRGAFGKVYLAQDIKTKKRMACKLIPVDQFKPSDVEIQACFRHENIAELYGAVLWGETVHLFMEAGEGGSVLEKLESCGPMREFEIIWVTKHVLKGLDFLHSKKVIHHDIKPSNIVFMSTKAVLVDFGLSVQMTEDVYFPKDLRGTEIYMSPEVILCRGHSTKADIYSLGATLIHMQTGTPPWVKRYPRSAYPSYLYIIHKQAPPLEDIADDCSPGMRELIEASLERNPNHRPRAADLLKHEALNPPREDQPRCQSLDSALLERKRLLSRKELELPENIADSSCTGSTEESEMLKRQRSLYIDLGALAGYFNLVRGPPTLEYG
Serine/threonine-protein kinase B-raf, sequence (P15056 2-766 V600E limits assumed): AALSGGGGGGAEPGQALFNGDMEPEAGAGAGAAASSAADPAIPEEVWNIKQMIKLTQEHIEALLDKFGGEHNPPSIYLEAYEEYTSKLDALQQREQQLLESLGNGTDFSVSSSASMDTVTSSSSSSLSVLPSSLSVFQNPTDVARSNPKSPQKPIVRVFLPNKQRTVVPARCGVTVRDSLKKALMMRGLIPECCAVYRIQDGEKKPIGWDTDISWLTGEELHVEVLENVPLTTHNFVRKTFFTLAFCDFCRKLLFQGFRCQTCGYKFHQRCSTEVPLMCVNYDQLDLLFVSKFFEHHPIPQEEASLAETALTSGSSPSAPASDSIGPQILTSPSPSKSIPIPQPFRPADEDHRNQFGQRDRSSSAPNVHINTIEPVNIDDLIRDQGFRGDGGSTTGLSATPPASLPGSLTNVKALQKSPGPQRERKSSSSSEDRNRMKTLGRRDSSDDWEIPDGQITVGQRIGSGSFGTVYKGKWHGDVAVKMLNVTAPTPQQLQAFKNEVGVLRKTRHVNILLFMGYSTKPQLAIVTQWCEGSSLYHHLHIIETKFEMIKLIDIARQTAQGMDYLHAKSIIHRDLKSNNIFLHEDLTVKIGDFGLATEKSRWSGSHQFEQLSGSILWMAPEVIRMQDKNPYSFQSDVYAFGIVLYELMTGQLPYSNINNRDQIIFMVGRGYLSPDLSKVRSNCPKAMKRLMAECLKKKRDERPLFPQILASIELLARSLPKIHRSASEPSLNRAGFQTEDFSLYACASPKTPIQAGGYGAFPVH
Insulin receptor, sequence (P06213 28-758 limits assumed): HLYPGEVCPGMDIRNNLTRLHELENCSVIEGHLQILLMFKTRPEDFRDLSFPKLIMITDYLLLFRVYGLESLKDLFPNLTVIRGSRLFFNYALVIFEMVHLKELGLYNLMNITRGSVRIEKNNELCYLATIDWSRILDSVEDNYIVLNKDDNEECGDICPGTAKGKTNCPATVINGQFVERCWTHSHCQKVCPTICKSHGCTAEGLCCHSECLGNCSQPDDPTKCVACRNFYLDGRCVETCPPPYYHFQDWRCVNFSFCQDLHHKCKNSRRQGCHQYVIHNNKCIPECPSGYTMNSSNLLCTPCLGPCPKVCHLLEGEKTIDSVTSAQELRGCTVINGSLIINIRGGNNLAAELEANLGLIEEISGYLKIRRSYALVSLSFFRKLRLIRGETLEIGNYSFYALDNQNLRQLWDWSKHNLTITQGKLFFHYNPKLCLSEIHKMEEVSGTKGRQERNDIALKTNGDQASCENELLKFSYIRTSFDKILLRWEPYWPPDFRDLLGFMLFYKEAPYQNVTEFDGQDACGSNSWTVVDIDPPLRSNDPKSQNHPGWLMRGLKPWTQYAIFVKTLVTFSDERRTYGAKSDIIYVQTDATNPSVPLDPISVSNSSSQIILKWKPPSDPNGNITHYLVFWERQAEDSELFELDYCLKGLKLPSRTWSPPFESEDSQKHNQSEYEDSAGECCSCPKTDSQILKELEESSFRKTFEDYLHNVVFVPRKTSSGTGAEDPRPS
Insulin receptor, sequence (P06213 763-1382 limits assumed): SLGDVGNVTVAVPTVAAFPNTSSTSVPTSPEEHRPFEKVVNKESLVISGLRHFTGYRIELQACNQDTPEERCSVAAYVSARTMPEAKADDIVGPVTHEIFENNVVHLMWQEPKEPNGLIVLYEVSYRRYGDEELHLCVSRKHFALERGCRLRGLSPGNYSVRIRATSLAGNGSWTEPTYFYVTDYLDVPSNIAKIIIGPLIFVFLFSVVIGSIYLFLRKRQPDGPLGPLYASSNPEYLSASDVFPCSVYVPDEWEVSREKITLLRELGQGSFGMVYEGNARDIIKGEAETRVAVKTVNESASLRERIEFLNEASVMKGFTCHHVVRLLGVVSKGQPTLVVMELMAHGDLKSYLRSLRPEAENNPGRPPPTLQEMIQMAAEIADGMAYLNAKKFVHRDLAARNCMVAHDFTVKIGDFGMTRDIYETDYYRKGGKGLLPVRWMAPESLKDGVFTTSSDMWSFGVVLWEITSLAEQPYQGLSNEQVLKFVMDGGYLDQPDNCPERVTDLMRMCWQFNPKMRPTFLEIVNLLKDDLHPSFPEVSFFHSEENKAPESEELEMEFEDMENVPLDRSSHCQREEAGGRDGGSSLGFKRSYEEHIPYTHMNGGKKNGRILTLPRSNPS
Ephrin type-B receptor 4, sequence (P54760 whole entry, the tested form may be a part): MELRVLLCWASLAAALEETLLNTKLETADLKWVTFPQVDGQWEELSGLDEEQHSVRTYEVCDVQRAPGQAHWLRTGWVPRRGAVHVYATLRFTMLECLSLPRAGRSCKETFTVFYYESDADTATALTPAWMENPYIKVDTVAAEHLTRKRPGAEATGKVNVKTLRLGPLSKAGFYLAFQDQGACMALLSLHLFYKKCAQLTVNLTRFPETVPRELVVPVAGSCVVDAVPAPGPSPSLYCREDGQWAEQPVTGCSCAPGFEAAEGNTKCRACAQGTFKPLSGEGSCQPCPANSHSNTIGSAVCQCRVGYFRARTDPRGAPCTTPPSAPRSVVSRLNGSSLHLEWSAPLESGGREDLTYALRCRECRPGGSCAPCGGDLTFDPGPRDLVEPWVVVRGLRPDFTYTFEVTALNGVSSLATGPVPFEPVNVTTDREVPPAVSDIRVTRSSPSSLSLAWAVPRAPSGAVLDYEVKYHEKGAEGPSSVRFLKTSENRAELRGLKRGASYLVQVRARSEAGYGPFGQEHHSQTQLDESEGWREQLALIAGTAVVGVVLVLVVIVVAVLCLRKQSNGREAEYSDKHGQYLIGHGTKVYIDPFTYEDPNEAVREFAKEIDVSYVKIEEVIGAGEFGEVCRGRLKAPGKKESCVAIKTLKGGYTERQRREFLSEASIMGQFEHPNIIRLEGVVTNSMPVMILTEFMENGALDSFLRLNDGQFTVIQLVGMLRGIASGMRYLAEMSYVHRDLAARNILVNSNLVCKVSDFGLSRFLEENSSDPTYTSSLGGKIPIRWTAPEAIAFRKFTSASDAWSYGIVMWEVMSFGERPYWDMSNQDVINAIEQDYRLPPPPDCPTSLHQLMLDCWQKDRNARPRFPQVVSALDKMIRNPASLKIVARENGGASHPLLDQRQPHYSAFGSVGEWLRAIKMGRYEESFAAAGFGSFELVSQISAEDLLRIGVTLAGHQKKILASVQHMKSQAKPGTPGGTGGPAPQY

Row | Compound | IC50 (Insulin receptor) [µM] | IC50 [1] [µM] | IC50 [3] [µM] | inhibition (Homo sapiens [4]) [%] | Activity (Homo sapiens [6]) | IC50 [8] [µM] | also measured
1 | COc1cc(C2=C(c3cn(C)c4ccccc34)C(=O)NC2)cc(OC)c1OC | 47 | 50 | – | – | – | – | –
2 | COc1cc(C2=C(c3c[nH]c4ccccc34)CNC2=O)cc(OC)c1OC | – | – | 32 | 88 | 0.27 | – | Activity (Homo sapiens [2]): 25%; Activity (Homo sapiens [5]): 42.1%
3 | COc1cc(C2=C(c3c[nH]c4ccccc34)C(=O)NC2)cc(OC)c1OC | – | – | – | 34 | 2.56 | – | –
4 | COc1cc(C2=C(c3cn(COC(C)(C)C)c4ccccc34)CNC2=O)cc(OC)c1OC | 27 | 38 | 9.6 | – | – | 38 | IC50 [7]: 25 µM; IC50 (Ephrin type-B receptor 4): 20 µM; IC50 [9]: 29 µM
5 | COc1cc(C2=C(c3cn(CC(O)CO)c4ccccc34)CNC2=O)cc(OC)c1OC (configuration not stated) | – | – | – | – | – | 40 | –
